{"source": "paper PMC5947295", "about": "(Clinical Pharmacology in Drug Development, 2018)", "key": {"[1]": {"tested_on": "plasma, cerebrospinal fluid (CSF), and brain Aβ1–40, Aβ1–42, and sAPPβ concentrations", "details": "guinea pig; cited from earlier work"}, "[2]": {"tested_on": "plasma, cerebrospinal fluid (CSF), and brain Aβ1–40, Aβ1–42, and sAPPβ concentrations", "details": "mouse; cited from earlier work"}, "[3]": {"details": "single oral dose of [14C]‐lanabecestat; cited from earlier work"}, "Caco‐2": {"tested_on": "Caco‐2", "details": "cited from earlier work"}, "[4]": {"tested_on": "plasma, cerebrospinal fluid (CSF), and brain Aβ1–40, Aβ1–42, and sAPPβ concentrations", "details": "dog; cited from earlier work"}, "[5]": {"details": "cited from earlier work; for Cmax: single 150‐mg dose"}, "[6]": {"experiment": "Safety and tolerability monitoring in the crossover study", "assay_type": "in vivo, human", "details": "healthy subjects", "how_it_was_run": "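Single oral 50 mg dose on days 1, 8 and 15 as 10 mL solution (5 mg/mL), tablet A or tablet B, with 7–10-day washout. Dosed after an overnight fast with 240 mL water, fasted to 4 h postdose. AEs, hematology, chemistry (ALT, AST, ALP), urinalysis, vitals, ECG, physical/neurological examination and C-SSRS were monitored throughout.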"}, "plasma Aβ peptides": {"tested_on": "plasma Aβ peptides", "details": "single dose at the highest dose studied, SAD study; cited from earlier work"}, "BACE1 [7]": {"tested_on": "BACE1", "details": "in vitro; cited from earlier work"}, "[8]": {"details": "elderly healthy subjects and patients with mild to moderate AD, up to 750 mg single dose or 150 mg multiple dose; cited from earlier work"}, "Caco-2 permeability": {"experiment": "Caco-2 permeability", "assay_type": "in vitro ADME", "details": "human"}, "[9]": {"tested_on": "plasma and CSF Aβ peptides", "details": "once‐weekly (70‐mg) dosing schedule; cited from earlier work"}, "[10]": {"experiment": "Phase 1 randomized 3-period crossover relative bioavailability study, plasma PK", "assay_type": "in vivo", "details": "both, human, po, 50 mg"}, "BACE1 [11]": {"tested_on": "BACE1", "details": "read-out: In vitro 50% inhibitory concentration (IC50) for BACE1; cited from earlier work"}, "[12]": {"details": "phase 2, small number of subjects; cited from earlier work"}, "[13]": {"details": "single 50 mg dose, safety set n = 16"}}, "note": "Like-named read-outs stand apart in the source and are kept apart here.", "data": [{"compound": "CC#Cc1cncc(-c2ccc3c(c2)[C@@]2(N=C(C)C(N)=N2)[C@]2(CC[C@H](OC)CC2)C3)c1", "note": "[lanabecestat, [1r,1′R,4R]‐4‐methoxy‐5″‐methyl‐6′‐[5‐(prop‐1‐yn‐1‐yl)pyridin‐3‐yl]‐3′H‐dispiro[cyclohexane‐1,2′‐indene‐1′,2″‐imidazol]‐4″‐amine]", "values": [{"measurement": "Plasma, CSF and brain Aβ1–40, Aβ1–42 and sAPPβ concentrations", "setting": "[1]", "result": "robustly reduced"}, {"measurement": "Plasma, CSF and brain Aβ1–40, Aβ1–42 and sAPPβ concentrations", "setting": "[2]", "result": "robustly reduced"}, {"measurement": "Radioactive dose recovered in feces", "setting": "[3]", "result": 74, "unit": "%"}, {"measurement": "Radioactive dose recovered in urine", "setting": "[3]", "result": 25, "unit": "%"}, {"measurement": "Mean Caco‐2 apical‐to‐basolateral Papp permeability", "setting": "Caco‐2", "result": "34.8 × 10^‐6 cm/s"}, {"measurement": "Plasma, CSF and brain Aβ1–40, Aβ1–42 and sAPPβ concentrations", "setting": "[4]", "result": "robustly reduced"}, {"measurement": "Cmax", "setting": "[5]; fasted", "result": 701, "unit": "ng/mL"}, {"measurement": "Cmax", "setting": "[5]; fed", "result": 499, "unit": "ng/mL"}, {"measurement": "Effect of food intake on AUC", "setting": "[5]; food intake", "result": "minimal effect"}, {"measurement": "tmax with food intake (later tmax)", "setting": "[5]; food intake", "result": "~2", "unit": "h"}, {"measurement": "Tolerability", "setting": "[6]; single 50 mg dose as solution or tablet", "result": "well tolerated"}, {"measurement": "Severity of adverse events", "setting": "[6]; single 50 mg dose", "result": "mild"}, {"measurement": "Subjects reporting adverse events", "setting": "[6]; single 50 mg dose, 16 subjects", "result": 37.5, "unit": "%"}, {"measurement": "Number of subjects with ≥1 TEAE", "setting": "[6]; [13]", "result": "6 (37.5) n (%)"}, {"measurement": "TEAE: Dizziness", "setting": "[6]; [13]", "result": "1 (6.3) n (%)"}, {"measurement": "TEAE: Dry skin", "setting": "[6]; [13]", "result": "2 (12.5) n (%)"}, {"measurement": "TEAE: Headache", "setting": "[6]; [13]", "result": "2 (12.5) n (%)"}, {"measurement": "TEAE: URTI", "setting": "[6]; [13]", "result": "1 (6.3) n (%)"}, {"measurement": "Changes in liver‐related clinical chemistry parameters", "setting": "[6]; single 50 mg doses", "result": "no significant changes"}, {"measurement": "Duration of suppression of plasma Aβ peptides", "setting": "plasma Aβ peptides", "result": "up to 3 weeks"}, {"measurement": "Off‐rate from BACE1, half‐life", "setting": "BACE1 [7]", "result": "approximately 9 hours"}, {"measurement": "Safety and tolerability", "setting": "[8]", "result": "no safety or tolerability concerns"}, {"measurement": "Papp", "setting": "Caco-2 permeability", "result": "> 10", "unit": "×10⁻⁶ cm/s"}, {"measurement": "Suppression of plasma and CSF Aβ peptides", "setting": "[9]", "result": "prolonged suppression"}, {"measurement": "half-life", "setting": "[10]", "result": "~16", "unit": "h"}, {"measurement": "IC50", "setting": "BACE1 [11]", "result": 0.6, "unit": "nM"}]}, {"compound": "NC1=N[C@@]2(c3cc(NC(=O)c4ccc(F)cn4)ccc3F)COC[C@H]2CS1", "note": "[LY2886721]", "values": [{"measurement": "Liver safety finding that terminated clinical development", "setting": "[12]", "result": "elevations in circulating liver‐enzyme activity"}]}]}
